Measured values as given in ChEMBL document CHEMBL1151705, “Novel azalides derived from 16-membered macrolides. Part II: Isolation of the linear 9-formylcarboxylic acid and its sequential macrocyclization with an amino alcohol or an azidoamine” (2008).
Converted amounts (≈) assume the structure as drawn.

What was measured:
Staphylococcus aureus [1] = assay: Antimicrobial activity against Staphylococcus aureus 6 expressing inducible ermC after 20 hrs by agar dilution method
Streptococcus pneumoniae [2] = assay: Antimicrobial activity against Streptococcus pneumoniae 7 expressing inducible ermB after 20 hrs by agar dilution method; format: functional
Method in brief: (§1)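 Streptococci, H. influenzae and M. catarrhalis were precultured on blood agar plates. Suspensions of about 10⁶ CFU/ml were inoculated onto sensitivity disk agar supplemented with 5% horse blood and incubated at 37 °C for 20 h. MIC was read as the lowest drug concentration with no visible growth.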

Moraxella catarrhalis [3] = assay: Antimicrobial activity against drug-susceptible Moraxella catarrhalis 1 after 20 hrs by agar dilution method; format: functional
Method in brief: as §1

Haemophilus influenzae [4] = assay: Antimicrobial activity against drug-susceptible Haemophilus influenzae 4 after 20 hrs by agar dilution method; format: functional
Method in brief: as §1

Haemophilus influenzae [5] = assay: Antimicrobial activity against drug-susceptible Haemophilus influenzae 2 after 20 hrs by agar dilution method; format: functional
Method in brief: as §1

Streptococcus pneumoniae [6] = assay: Antimicrobial activity against Streptococcus pneumoniae 9 expressing mefA after 20 hrs by agar dilution method; format: functional
Method in brief: as §1

Streptococcus pyogenes [7] = assay: Antimicrobial activity against Streptococcus pyogenes 3 expressing mefA after 20 hrs by agar dilution method; format: functional
Method in brief: as §1

Staphylococcus aureus [8] = assay: Antimicrobial activity against drug-susceptible Staphylococcus aureus 2 after 20 hrs by agar dilution method; format: functional
Method in brief: (§2)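 Agar dilution MIC. S. aureus seed culture was grown in sensitivity test broth. Cell suspension (about 10⁶ CFU/ml) was inoculated onto sensitivity disk agar with 5% horse blood and incubated at 37 °C for 20 h. MIC was the lowest drug concentration that prevented visible growth.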

Haemophilus influenzae [9] = assay: Antimicrobial activity against drug-susceptible Haemophilus influenzae 3 after 20 hrs by agar dilution method; format: functional
Method in brief: as §1

Staphylococcus aureus [10] = assay: Antimicrobial activity against drug-susceptible Staphylococcus aureus 209P JC-1 after 20 hrs by agar dilution method; format: functional
Method in brief: as §2

Streptococcus pneumoniae [11] = assay: Antimicrobial activity against Streptococcus pneumoniae 8 expressing inducible ermB after 20 hrs by agar dilution method; format: functional
Method in brief: as §1

Staphylococcus aureus [12] = assay: Antimicrobial activity against Staphylococcus aureus 5 expressing inducible ermB after 20 hrs by agar dilution method; format: functional
Method in brief: as §2

Streptococcus pneumoniae [13] = assay: Antimicrobial activity against drug-susceptible Streptococcus pneumoniae 3 after 20 hrs by agar dilution method; format: functional
Method in brief: as §1

Haemophilus influenzae [14] = assay: Antimicrobial activity against drug-susceptible Haemophilus influenzae 1 after 20 hrs by agar dilution method; format: functional
Method in brief: as §1

Streptococcus pneumoniae [15] = assay: Antimicrobial activity against drug-susceptible Streptococcus pneumoniae DP1 Type1 after 20 hrs by agar dilution method; format: functional
Method in brief: as §1

Staphylococcus aureus [16] = assay: Antimicrobial activity against drug-susceptible Staphylococcus aureus 3 after 20 hrs by agar dilution method; format: functional
Method in brief: as §2

Streptococcus pneumoniae [17] = assay: Antimicrobial activity against Streptococcus pneumoniae 10 expressing mefA after 20 hrs by agar dilution method; format: functional
Method in brief: as §1

Moraxella catarrhalis [18] = assay: Antimicrobial activity against drug-susceptible Moraxella catarrhalis 2 after 20 hrs by agar dilution method; format: functional
Method in brief: as §1

Streptococcus pyogenes [19] = assay: Antimicrobial activity against drug-susceptible Streptococcus pyogenes 1 after 20 hrs by agar dilution method; format: functional
Method in brief: as §1

Streptococcus pneumoniae [20] = assay: Antimicrobial activity against drug-susceptible Streptococcus pneumoniae 2 after 20 hrs by agar dilution method; format: functional
Method in brief: as §1

[21] = Haemophilus influenzae, 20 h, read-out: MIC

Compound	MIC (Staphylococcus aureus [1]) [µg/mL]	MIC (Streptococcus pneumoniae [2]) [µg/mL]	MIC (Moraxella catarrhalis [3]) [µg/mL]	MIC (Haemophilus influenzae [4]) [µg/mL]	MIC (Haemophilus influenzae [5]) [µg/mL]	MIC (Streptococcus pneumoniae [6]) [µg/mL]	MIC (Streptococcus pyogenes [7]) [µg/mL]	MIC (Staphylococcus aureus [8]) [µg/mL]	MIC (Haemophilus influenzae [9]) [µg/mL]	MIC (Staphylococcus aureus [10]) [µg/mL]	MIC (Streptococcus pneumoniae [11]) [µg/mL]	MIC (Staphylococcus aureus [12]) [µg/mL]	MIC (Streptococcus pneumoniae [13]) [µg/mL]	MIC (Haemophilus influenzae [14]) [µg/mL]	MIC (Streptococcus pneumoniae [15]) [µg/mL]	MIC (Staphylococcus aureus [16]) [µg/mL]	MIC (Streptococcus pneumoniae [17]) [µg/mL]	MIC (Moraxella catarrhalis [18]) [µg/mL]	MIC (Streptococcus pyogenes [19]) [µg/mL]	MIC (Streptococcus pneumoniae [20]) [µg/mL]	further results
CCOC(=O)[C@H]1[C@H](C)O[C@@H](O[C@H]2[C@H](N(C)C)[C@@H](O)[C@H](O[C@H]3[C@@H](CC=O)C[C@@H](C)[C@@H](O)CN(C)CCC(CCCc4ccnc5ccccc45)NC(=O)C[C@@H](OC(=O)CC)[C@@H]3OC)O[C@@H]2C)C[C@@]1(C)O (stereo in doubt; form 2)	4 (≈ 4.11 µM)	64 (≈ 65.8 µM)	8 (≈ 8.22 µM)	8 (≈ 8.22 µM)	2 (≈ 2.06 µM)	0.25 (≈ 0.257 µM)	2 (≈ 2.06 µM)	8 (≈ 8.22 µM)	16 (≈ 16.4 µM)	4 (≈ 4.11 µM)	64 (≈ 65.8 µM)	4 (≈ 4.11 µM)	0.25 (≈ 0.257 µM)	64 (≈ 65.8 µM)	0.13 (≈ 0.134 µM)	2 (≈ 2.06 µM)	0.25 (≈ 0.257 µM)	8 (≈ 8.22 µM)	0.5 (≈ 0.514 µM)	0.25 (≈ 0.257 µM)	
CCOC(=O)[C@H]1[C@H](C)O[C@@H](O[C@H]2[C@H](N(C)C)[C@@H](O)[C@H](O[C@H]3[C@@H](CC=O)C[C@@H](C)[C@@H](O)CN(C)CC(CCCc4ccnc5ccccc45)CCOC(=O)C[C@@H](OC(=O)CC)[C@@H]3OC)O[C@@H]2C)C[C@@]1(C)O (stereo in doubt; form 2)	0.5 (≈ 0.506 µM)	16 (≈ 16.2 µM)	1 (≈ 1.01 µM)	8 (≈ 8.1 µM)		0.06 (≈ 0.0607 µM)	0.25 (≈ 0.253 µM)	0.5 (≈ 0.506 µM)	8 (≈ 8.1 µM)	0.25 (≈ 0.253 µM)	16 (≈ 16.2 µM)	0.25 (≈ 0.253 µM)	0.03 (≈ 0.0304 µM)	16 (≈ 16.2 µM)	0.015 (≈ 0.0152 µM)	0.25 (≈ 0.253 µM)	0.06 (≈ 0.0607 µM)	1 (≈ 1.01 µM)	0.06 (≈ 0.0607 µM)	0.06 (≈ 0.0607 µM)	MIC (Haemophilus influenzae [5]; [21]): 2 µg/mL (≈ 2.02 µM)
CCOC(=O)[C@H]1[C@H](C)O[C@@H](O[C@H]2[C@H](N(C)C)[C@@H](O)[C@H](O[C@H]3[C@@H](CC=O)C[C@@H](C)[C@@H](O)CN(C)CC(/C=C\Cc4ccnc5ccccc45)CCOC(=O)C[C@@H](OC(=O)CC)[C@@H]3OC)O[C@@H]2C)C[C@@]1(C)O (stereo in doubt; form 2)	4 (≈ 4.06 µM)	>128	16 (≈ 16.2 µM)	128 (≈ 130 µM)		1 (≈ 1.01 µM)	4 (≈ 4.06 µM)	4 (≈ 4.06 µM)	128 (≈ 130 µM)	2 (≈ 2.03 µM)	>128	2 (≈ 2.03 µM)	0.5 (≈ 0.507 µM)	>128	0.5 (≈ 0.507 µM)	2 (≈ 2.03 µM)	1 (≈ 1.01 µM)	16 (≈ 16.2 µM)	1 (≈ 1.01 µM)	1 (≈ 1.01 µM)	MIC (Haemophilus influenzae [5]; [21]): 32 µg/mL (≈ 32.4 µM)
CCOC(=O)[C@H]1[C@H](C)O[C@@H](O[C@H]2[C@H](N(C)C)[C@@H](O)[C@H](O[C@H]3[C@@H](CC=O)C[C@@H](C)[C@@H](O)CN(C)CCC(C/C=C/c4ccnc5ccccc45)NC(=O)C[C@@H](OC(=O)CC)[C@@H]3OC)O[C@@H]2C)C[C@@]1(C)O (stereo in doubt)	4 (≈ 4.12 µM)		8 (≈ 8.24 µM)	16 (≈ 16.5 µM)	4 (≈ 4.12 µM)	0.5 (≈ 0.515 µM)	2 (≈ 2.06 µM)	8 (≈ 8.24 µM)		4 (≈ 4.12 µM)		2 (≈ 2.06 µM)		64 (≈ 65.9 µM)	0.25 (≈ 0.257 µM)	2 (≈ 2.06 µM)		4 (≈ 4.12 µM)	0.5 (≈ 0.515 µM)	0.25 (≈ 0.257 µM)	
CCOC(=O)[C@H]1[C@H](C)O[C@@H](O[C@H]2[C@H](N(C)C)[C@@H](O)[C@H](O[C@H]3[C@@H](CC=O)C[C@@H](C)[C@@H](O)CN(C)CC(/C=C/Cc4ccnc5ccccc45)CCOC(=O)C[C@@H](OC(=O)CC)[C@@H]3OC)O[C@@H]2C)C[C@@]1(C)O (stereo in doubt; form 2)	0.5 (≈ 0.507 µM)	128 (≈ 130 µM)	2 (≈ 2.03 µM)	16 (≈ 16.2 µM)		0.06 (≈ 0.0608 µM)	0.25 (≈ 0.253 µM)	1 (≈ 1.01 µM)	16 (≈ 16.2 µM)	0.25 (≈ 0.253 µM)	128 (≈ 130 µM)	0.25 (≈ 0.253 µM)		32 (≈ 32.4 µM)	0.03 (≈ 0.0304 µM)	0.25 (≈ 0.253 µM)	0.06 (≈ 0.0608 µM)	2 (≈ 2.03 µM)	0.13 (≈ 0.132 µM)	0.06 (≈ 0.0608 µM)	MIC (Haemophilus influenzae [5]; [21]): 4 µg/mL (≈ 4.06 µM)
CCOC(=O)[C@H]1[C@H](C)O[C@@H](O[C@H]2[C@H](N(C)C)[C@@H](O)[C@H](O[C@H]3[C@@H](CC=O)C[C@@H](C)[C@@H](O)CN(CCCCc4ccccc4)CCC(C)NC(=O)C[C@@H](OC(=O)CC)[C@@H]3OC)O[C@@H]2C)C[C@@]1(C)OC(C)=O (stereo in doubt; form 2)	0.5 (≈ 0.511 µM)	32 (≈ 32.7 µM)	0.13 (≈ 0.133 µM)	8 (≈ 8.18 µM)	1 (≈ 1.02 µM)		0.25 (≈ 0.256 µM)	1 (≈ 1.02 µM)	8 (≈ 8.18 µM)	0.25 (≈ 0.256 µM)	32 (≈ 32.7 µM)	0.25 (≈ 0.256 µM)		32 (≈ 32.7 µM)	0.13 (≈ 0.133 µM)	0.25 (≈ 0.256 µM)		0.25 (≈ 0.256 µM)	0.06 (≈ 0.0613 µM)	0.25 (≈ 0.256 µM)	
